Laboratory results: ChEMBL document CHEMBL1275283, “Synthesis and evaluation of novel stearoyl-CoA desaturase 1 inhibitors: 1'-{6-[5-(pyridin-3-ylmethyl)-1,3,4-oxadiazol-2-yl]pyridazin-3-yl}-3,4-dihydrospiro[chromene-2,4'-piperidine] analogs” (Eur J Med Chem, 2010)
≈ marks a conversion by molar mass, not a printed value.

Columns and labels:
Acyl-CoA desaturase 1 = target: T1, Acyl-CoA desaturase 1 (Mus musculus, UniProt P13516); test: Inhibition of SCD1 in mouse microsome assessed as reduction in conversion of [14C]stearic acid to [14C]oleic acid after 30 mins; type: microsomes
T1 sequence (P13516 whole entry): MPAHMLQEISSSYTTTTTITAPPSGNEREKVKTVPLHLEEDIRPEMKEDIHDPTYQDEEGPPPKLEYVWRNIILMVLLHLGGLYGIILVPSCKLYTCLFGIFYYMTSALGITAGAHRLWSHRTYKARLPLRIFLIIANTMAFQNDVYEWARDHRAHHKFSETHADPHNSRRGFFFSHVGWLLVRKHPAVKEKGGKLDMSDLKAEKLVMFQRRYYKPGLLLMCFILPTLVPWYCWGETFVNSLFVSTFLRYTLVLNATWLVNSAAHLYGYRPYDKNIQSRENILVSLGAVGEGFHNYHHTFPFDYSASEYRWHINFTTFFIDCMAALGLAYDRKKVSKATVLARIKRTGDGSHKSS

Stearoyl-CoA desaturase [1] = target: T2, Stearoyl-CoA desaturase (Homo sapiens, UniProt O00767); test: Inhibition of human SCD1 expressed in HEK293A cells assessed as reduction in conversion of [14C]stearic acid to [14C]oleic acid after 30 mins; type: cell-based, HEK293-A
T2 sequence (O00767 whole entry): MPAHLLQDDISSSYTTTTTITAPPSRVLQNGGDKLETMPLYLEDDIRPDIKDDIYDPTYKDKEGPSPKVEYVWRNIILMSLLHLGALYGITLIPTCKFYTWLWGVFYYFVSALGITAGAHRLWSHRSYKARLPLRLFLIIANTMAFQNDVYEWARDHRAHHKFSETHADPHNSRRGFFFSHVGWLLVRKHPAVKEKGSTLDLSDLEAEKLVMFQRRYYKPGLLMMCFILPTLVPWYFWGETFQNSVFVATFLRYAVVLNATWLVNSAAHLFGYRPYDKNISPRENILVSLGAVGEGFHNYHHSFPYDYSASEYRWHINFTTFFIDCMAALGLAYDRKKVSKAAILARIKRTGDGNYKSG
Procedure, shortened: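 293A cells stably expressing human SCD1 (G418-selected) grown to confluence in DMEM + 10% FBS. Cells preincubated with compound 30 min, then given 0.1 µCi [14C]stearate for 4 h. Lipids saponified in KOH, separated by AgNO3-TLC, and the [14C]oleate/[14C]stearate ratio used as activity. IC50 derived from this read-out.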

Stearoyl-CoA desaturase [2] = target: T2, Stearoyl-CoA desaturase; test: Inhibition of SCD1 in HEK293A cell microsomes assessed as reduction in conversion of [14C]stearic acid to [14C]oleic acid after 30 mins; set-up: species or system HEK293-A, Microsome
Mus musculus = test: Inhibition of liver SCD1 activity in po dosed db/db mouse assessed as reduction in conversion of [14C]stearic acid to [14C]oleic acid; type: functional; conditions: read-out: ID50 (the source's name)
Procedure, shortened: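 Seven-week-old male db/db mice dosed by oral gavage 2 h before i.p. [14C]stearate (100 µCi/kg in saline with 2% BSA). Livers harvested 1 h later and homogenized in cold PBS. Saponified homogenate analyzed by AgNO3-TLC for the [14C]oleate/[14C]stearate ratio. ID50 is the dose giving 50% inhibition.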

[3] = Aqueous solubility of the compound at neutral JP-2 solution of pH 6.8 by HPLC analysis; type: physicochemical
Procedure, shortened: (§1)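 Solubility measured in purchased aqueous acidic JP-1 (pH 1.2) or neutral JP-2 (pH 6.8) media. Samples analyzed by HPLC, with UV peak area compared to a calibration standard of 250 µM compound in CH3CN/water 1:1. Means of at least two experiments.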

[4] = Half life in C57BL/6J mouse at 20 mg/kg, po; type: ADME, organism-based; set-up: dose 20 mg/kg, route oral; conditions: in vivo
Procedure, shortened: (§2)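 Oral gavage via intubation tube at 20 mg/kg in propylene glycol/Tween 4:1, n = 3 C57BL/6J mice. Plasma sampled up to 8 h after dosing. Values are arithmetic means of at least two experiments.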

[5] = Tmax in C57BL/6J mouse at 20 mg/kg, po; type: ADME, organism-based; set-up: dose 20 mg/kg, route oral; conditions: in vivo; procedure, shortened: as §2
[6] = AUC (0 to 8 hrs) in C57BL/6J mouse at 20 mg/kg, po; type: ADME, organism-based; set-up: time < 8 hr, dose 20 mg/kg, route oral; conditions: plasma; procedure, shortened: as §2
[7] = Aqueous solubility of the compound at acidic JP-1 solution of pH 1.2 by HPLC analysis; type: physicochemical; procedure, shortened: as §1
[8] = Cmax in C57BL/6J mouse at 20 mg/kg, po up to 8 hrs; type: ADME, organism-based; set-up: dose 20 mg/kg, route oral; conditions: in vivo; procedure, shortened: as §2

| IC50 (Acyl-CoA desaturase 1) [nM] | IC50 (Stearoyl-CoA desaturase [1]) [nM] | IC50 (Stearoyl-CoA desaturase [2]) [nM] | solubility [3] [µM] | half-life [4] [min] | Tmax [5] [min] | AUC(0-t) at 8 h [6] [ng·h/mL] | solubility [7] [µM] | Cmax [8] [ng/mL] | SMILES | ED50 (Mus musculus) [mg/kg] |
| --- | --- | --- | --- | --- | --- | --- | --- | --- | --- | --- |
| 4 | 7 | 6 | – | – | – | – | – | – | c1ccc2c(c1)CCC1(CCN(c3ccc(-c4nnc(Cc5ccncc5)o4)nn3)CC1)O2 | 7 |
| 0.2 | 0.7 | 0.2 | < 0.5 | 36 | 48 | 2100 | 91 (≈ 41.4 µg/mL) | 1100 | Cc1cccc2c1CCC1(CCN(c3ccc(-c4nnc(Cc5cccnc5)o4)nn3)CC1)O2 | 1 |
| 3 | 9 | 4 | – | – | – | – | – | – | c1ccc(Cc2nnc(-c3ccc(N4CCC5(CCc6ccccc6O5)CC4)nn3)o2)nc1 | 6 |
| 10 | 76 | 27 | – | – | – | – | – | – | O=C(NCCc1cccnc1)c1ccc(N2CCC3(CCc4ccccc4O3)CC2)nn1 | 5 |
